The entries come from a sample that favours hits as a whole.
H69AR inhibit – blocks growth of human H69AR lung tumor cells; viability, % at 10 µM; 6% of 85,000 active; H69AR lung tumor viability, ATP luminescence, 72 h; stronger effect = lower value;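 active = viability at or below 40%; inactive = viability above 40%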;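 also: multidrug resistant small cell line overexpressing MRP-1 efflux transporter; 100% = mean luminescence of untreated control wells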
HUVEC inhibit – inhibitors of human endothelial cell proliferation. HUVEC proliferation, CellTiter-Glo luminescence, 72 h; stronger effect = lower value. viability, % at 10 µM (by protocol). 1.1% of 86,000 active. AID 648;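 active = viability at or below 30%; inactive = viability above 30%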;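 also: 100% = median luminescence of DMSO-only cell control wells on each plate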
PTK2B oligo ant – Pyk2 (human) oligomerization antagonism | Q14289 | Q293 cells, Pyk2 FERM NanoBiT luminescence; stronger effect = lower value | z-score (the deposit names both 25 µM and 10 µM) | 0.83% of 99,000 active | AID 1347419;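 active = Z-score of -3 or lower, scaled per plate to the spread of control and sample wells; inactive = z-score above -3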;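 also: negative z-score means lost luminescence so less FERM oligomerization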
Target sequence (Q14289 whole entry, looked up): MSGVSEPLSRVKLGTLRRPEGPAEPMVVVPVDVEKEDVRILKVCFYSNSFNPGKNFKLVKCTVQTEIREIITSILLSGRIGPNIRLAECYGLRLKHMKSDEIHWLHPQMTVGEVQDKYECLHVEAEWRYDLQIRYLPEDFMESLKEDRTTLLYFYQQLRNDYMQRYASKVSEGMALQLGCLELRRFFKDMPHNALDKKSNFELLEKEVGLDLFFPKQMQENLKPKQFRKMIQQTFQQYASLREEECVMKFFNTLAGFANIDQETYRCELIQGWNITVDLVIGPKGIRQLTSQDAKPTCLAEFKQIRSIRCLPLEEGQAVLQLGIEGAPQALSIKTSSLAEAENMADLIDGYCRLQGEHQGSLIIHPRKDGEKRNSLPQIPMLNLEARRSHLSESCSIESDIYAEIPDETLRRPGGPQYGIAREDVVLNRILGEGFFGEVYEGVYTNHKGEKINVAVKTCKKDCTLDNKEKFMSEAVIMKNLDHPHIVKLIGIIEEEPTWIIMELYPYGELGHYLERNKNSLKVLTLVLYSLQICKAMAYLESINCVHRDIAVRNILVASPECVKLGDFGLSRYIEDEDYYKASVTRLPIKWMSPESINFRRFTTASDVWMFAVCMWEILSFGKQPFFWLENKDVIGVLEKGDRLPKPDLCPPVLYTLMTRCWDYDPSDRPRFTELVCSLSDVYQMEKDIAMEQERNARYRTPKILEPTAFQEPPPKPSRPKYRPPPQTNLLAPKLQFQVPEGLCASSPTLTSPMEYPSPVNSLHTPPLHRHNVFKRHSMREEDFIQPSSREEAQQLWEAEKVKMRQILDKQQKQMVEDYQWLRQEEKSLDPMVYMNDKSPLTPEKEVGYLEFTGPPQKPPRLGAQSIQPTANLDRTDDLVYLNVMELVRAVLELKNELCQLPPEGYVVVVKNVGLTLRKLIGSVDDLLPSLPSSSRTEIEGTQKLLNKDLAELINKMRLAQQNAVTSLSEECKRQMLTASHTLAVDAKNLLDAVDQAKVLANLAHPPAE
PTEN del growth – suppresses growth of cells with PTEN deletion | HCT116 PTEN-null viability, CellTiter-Glo, 60 h; stronger effect = lower value | viability, % at 10 µM | 1.2% of 140,000 active | AID 827;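 active = viability at or below a set limit, 4 SD under the median of all tested compounds, cut at about 3.7% in these data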;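 also: PTEN knockout HCT116 line with beta catenin targeted HCT116 as companion control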
Fibroblast inh – blocks proliferation of human lung fibroblasts. LL 47 human lung fibroblast viability, ATP luminescence; stronger effect = lower value. AID 719. 1.1% of 85,000 active. viability, % at 10 µM;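 active = viability at or below 50% in the single dose screen; inactive = viability above 50%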;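 also: compound exposure lasted 72 h before the ATP readout; 100% = median luminescence of untreated cell-only wells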
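Assay system: human lung fibroblast line LL 47, low passage. Input: 1,150 fibroblasts seeded per well. Times: overnight cell rest, 72 h compound treatment at 37 °C. Evaluation: % viability of median cell-only signal. Technique: luminescent ATP detection, CellTiter-Glo. Control set: cell-only wells, no compound.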
bCat KO growth – beta-catenin-lacking colon tumor cell growth suppression; HCT116 beta-catenin knockout viability, CellTiter-Glo, 60 h; stronger effect = lower value; viability, % at 10 µM; 1.5% of 140,000 active; AID 818;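 active = viability at or under a set limit, the compound median less 4 SD, cut at about 6% in these data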;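 also: 0% = Hyamine 1622 control at 20 µM and 100% = untreated cell control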
* marks the source's active call; other numbers are inactive results; x = no result shown.

SMILES	H69AR inhibit	HUVEC inhibit	PTK2B oligo ant	PTEN del growth	Fibroblast inh	bCat KO growth
O=C(c1ccco1)N1CCN(C(=O)c2cc(-c3ccncc3)nc3ccc(Br)cc23)CC1	39*	65	-0.15	x	84	x
COc1ccc(CNC(=O)C2CCCN2S(=O)(=O)c2ccccc2)cc1 (stereo not drawn)	94	99	-0.33	113	94	96
Cc1ccc2cc3cc(C(=O)N(C)C4CCCCC4)oc3nc2c1	64	115	x	x	102	x
O=C(COC(=O)CCC1CCCC1)Nc1ccccc1Sc1ccccc1	x	x	x	103	x	98
COc1cc(Cl)c(C)cc1NC(=O)COC(=O)/C=C/c1c(C)nn(C2CCS(=O)(=O)C2)c1Cl (stereo not drawn)	33*	56	1.1	82	65	86
N#Cc1cc2sc3nnc(-c4ccncc4)n3c2cc1C#N	29*	57	0.72	13	45*	6
CCOc1ccc2[nH]c(=O)c(CN(Cc3ccc(C)cc3)C(=O)N3CCCC3)cc2c1	33*	90	-0.37	81	89	93
O=C(CN1CCC(NC(=O)c2ccc(F)cc2)CC1)NCc1ccccc1F	88	108	0.44	91	93	93
Oc1cccc(Nc2nc(NCC3CCCO3)c3ccccc3n2)c1 (stereo not drawn)	104	85	-1.2	3.4*	90	1.9*
COC(=O)C1=C(C)N(Cc2ccco2)C(=O)N[C@H]1c1ccc(Br)cc1	x	x	x	84	x	80
Cn1c(C(=O)N2CCCC(C(=O)NCc3cccs3)C2)cc2sccc21 (stereo not drawn)	88	89	0.31	90	93	85
CCc1nc(SCC(=O)N2CCCC2)c2ccccc2n1	59	99	0.27	80	95	82
CCN1C(=O)/C(=C/c2ccc(C)o2)N(C)C1=S	x	x	x	96	x	96
Cc1ccc(C2CC(=O)Nc3cc4c(cc32)OCCO4)s1 (stereo not drawn)	53	85	-0.57	92	83	83
Cc1nn(C)c(C)c1CNC(=O)c1cnn2c1NC(c1ccccc1)CC2C(F)(F)F (stereo not drawn)	90	102	-1.1	101	95	96
O=C(CSc1ncnc2ccccc12)Nc1ccc2c(c1)OCO2	54	83	x	84	96	87
CCCCCCc1cc2cc(S(=O)(=O)c3ccc(F)c(Cl)c3)c(=O)oc2cc1O	x	x	x	3.1*	x	2.9*
CCN1C/C(=C/c2cccc([N+](=O)[O-])c2)C(=O)/C(=C/c2cccc([N+](=O)[O-])c2)C1	x	x	x	1.6*	x	1.7*
O=C1c2cnc3nc(SCc4ccc(Cl)cc4)nn3c2CC2c3ccccc3CCN12 (stereo not drawn)	x	x	1.6	53	x	66
CCn1c(SCc2ccc(C#N)cc2)nnc1-c1ccc(S(=O)(=O)N2CCCCC2)cc1	34*	75	0.88	66	87	75
O=C(NCc1ccc(F)cc1)c1cc2n(n1)C(C(F)(F)F)CC(C1CC1)N2 (stereo not drawn)	101	94	x	105	97	104
CCOC(=O)C1(N(CC)CC)Sc2cc(C)ccc2NC1=O (stereo not drawn)	15*	74	-1.9	26	55	24
N#Cc1ccccc1Cn1c(=O)n(Cc2ccc(C(=O)NCc3ccco3)cc2)c(=O)c2ccccc21	12*	26*	0.55	19	53	20
Cn1c(N2CCN(c3ccccn3)CC2)nc2c1c(=O)n(Cc1ccc(Cl)cc1)c(=O)n2C	84	73	-0.99	65	97	74
COc1ccc(OC)c(NC(=O)c2cnc(Nc3ccccc3OC)c3ccccc23)c1	x	x	x	37	x	32
SMILES	H69AR inhibit	HUVEC inhibit	PTK2B oligo ant	PTEN del growth	Fibroblast inh	bCat KO growth
CCOC(=O)C1=C(C)N(c2ccccc2)C(=O)C1CC(=O)O (stereo not drawn)	91	104	0.18	91	92	102
CCN(CC)CCn1c2ccccc2c2cnc(N)c(C#N)c21	29*	77	-0.46	4	22*	4.3*
Cc1cc(-c2ccccc2)nn1-c1nc2c(c(=O)[nH]c(=O)n2C)n1C	90	117	0.77	87	110	77
CCCc1nc2oc3c(N4CCNCC4)ncnc3c2c2c1CCCC2	7.0*	67	x	x	84	x
CC(C(=O)Oc1ccc2c(c1)OCO2)N1C(=O)c2ccccc2C1=O (stereo not drawn)	98	91	x	89	94	96
O=C(CCSc1nc(-c2ccc3c(c2)OCO3)cc(C(F)(F)F)n1)NCc1ccccc1	23*	91	-0.32	80	99	83
COc1ccc2c(c1)c1nc3ccccc3nc1n2CCn1c(=O)oc2ccccc21	x	x	-0.25	87	x	83
Cc1ccc(NC(=O)c2cc(NC(=O)c3ccco3)ccc2N2CCCCC2)cc1	26*	68	-0.8	75	48*	70
COc1ccc2cc(C(c3nnnn3C3CCCC3)N3CCCCCC3)c3nnnn3c2c1 (stereo not drawn)	40	43	2.2	2.3*	95	9
CCSc1cc(N2CCOCC2)nc(-c2ccc(Cl)cc2)n1	x	x	x	87	x	93
CCOC(=O)c1ccc(-c2c(C(=O)OCC)oc3cc(O)c(CC)cc3c2=O)o1	63	109	-3.7*	116	118	82
CC1=CC(C)(C)Nc2ccc(OC(=O)c3cccnc3)cc21	2.6*	53	-0.28	1.1*	23*	0.7*
COc1cccc(-c2nnc(SCC(=O)Nc3ccc(S(N)(=O)=O)cc3)n2C)c1	100	93	-0.78	110	x	96
COc1ccc(C2c3c(ncn(CCN4CCOCC4)c3=N)Oc3ccc4ccccc4c32)cc1OC (stereo not drawn)	1.9*	71	-2.2	43	89	49
C#CCn1c(=NC(=O)c2cccs2)sc2cccc(OCC)c21	23*	79	x	92	95	92
Cc1ccc(C(=O)N/N=C/c2ccc([N+](=O)[O-])s2)cc1	20*	36	-0.26	1.3*	49*	1.9*
CCN(CC(=O)Nc1ccc2c(c1)OC(F)(F)O2)Cc1nc2ccccc2c(=O)[nH]1	49	74	-3.9*	85	87	82
c1ccc(-c2ccccc2-c2nc(-c3cccnc3)no2)cc1	76	76	-2.1	85	95	97
COc1cc(NC(=O)C2CCCCC2)c(OC)cc1NC(=O)CCC(=O)NCc1ccco1	100	99	-0.08	98	101	111
CCOC(=O)c1[nH]c(C)c(C(=O)Nc2ccc(F)cc2)c1C	84	100	x	102	99	99
Cn1cnc([N+](=O)[O-])c1NC(C)(C)C	97	98	-0.41	114	98	102
N#C/C(=C/c1ccc(N2CCOCC2)o1)c1nc2ccccc2[nH]1	23*	51	1.4	81	76	84
O=C(Nc1nc(NC(=O)c2ccco2)n(-c2ccccc2)n1)c1ccccc1	1.4*	93	-0.97	11	35*	7
N#CC(=C1CCCC1)c1nc(-c2ccccc2O)cs1	29*	80	-0.51	62	88	67
Cc1cc(C)c(S(=O)(=O)Nc2cccc3nsnc23)c(C)c1	2.5*	92	-1.7	68	98	76
COc1ccccc1N(CC(O)Cn1c2ccccc2c2ccccc21)S(=O)(=O)c1ccccc1 (stereo not drawn)	x	x	x	24	x	30

Compound activity as filed in PubChem.
